The results in this text go back to ChEMBL document CHEMBL3272285, “A potential amphetamine antagonist, adamantanamine derivative of fluphenazine” (J Med Chem, 1976).

Data set [1] relates to Rattus norvegicus. The data set can be described thus: Toxicity in Sprague-Dawley rat assessed as spontaneous locomotor activity at 70 mg/kg, sc on day 7 relative to control. The format is organism-based. The arrangement: dose 70 mg/kg, route subcutaneous. Conditions: in vivo.
Data set [2] deals with Rattus norvegicus. The data set can be described thus: Inhibition of d-amphetamine-induced increase spontaneous locomotor activity in Sprague-Dawley rat at 70 mg/kg, sc on day 4, drug administered prior to 2 mg/kg d-amphetamine challenge on 1,2,4 and 7th day relative to control. The format is functional. The arrangement: scale not given: the % may be the effect or the level left. In outline: (§1)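 After the initial drug injections, with a sesame oil vehicle group as control, rats got 2 mg/kg d-amphetamine in saline on days 1, 2, 4 and 7. Motor activity was recorded with an electronic motility meter for 30 min immediately after each amphetamine dose, at the same time of day. Counts are expressed as % of the vehicle control group.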

In data set [3] the test system is Rattus norvegicus. The data set can be described thus: Inhibition of d-amphetamine-induced increase shock avoidance response in Sprague-Dawley rat at 70 mg/kg, sc on day 4, drug administered prior to 2 mg/kg d-amphetamine challenge on 1,2,4 and 7th day relative to control. It counts as functional. Set-up: scale not given: the % may be the effect or the level left. The essentials:
(§2)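 Rats were pretreated sc with 0.1 mmol of the dihydrochloride 1, 2, 4 or 7 days before 2 mg/kg d-amphetamine sulfate, in groups of five. Each was placed in a shuttle box 30 min after amphetamine and ran one session. Light and tone came on a variable interval 60-s schedule, with shock 5 s later; a trial ended without response 30 s after shock onset. Avoidances over 50 trials were scored as % of an amphetamine-only control group.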

For data set [4], the system named is Rattus norvegicus. The data set can be described thus: Toxicity in Sprague-Dawley rat assessed as shock avoidance response at 70 mg/kg, sc on day 2 relative to d-amphetamine. It counts as organism-based. Set-up: dose 70 mg/kg, route subcutaneous. The conditions noted are these: in vivo.
Data set [5] deals with Rattus norvegicus. Description: Toxicity in Sprague-Dawley rat assessed as spontaneous locomotor activity at 70 mg/kg, sc on day 1 relative to control. The conditions noted are these: in vivo. It counts as organism-based. The arrangement: dose 70 mg/kg, route subcutaneous.
The test system of data set [6] is Rattus norvegicus. The data set can be described thus: Toxicity in Sprague-Dawley rat assessed as spontaneous locomotor activity at 70 mg/kg, sc on day 4 relative to control. The conditions noted are these: in vivo. It counts as organism-based. Set-up: dose 70 mg/kg, route subcutaneous.
Data set [7] deals with Rattus norvegicus. The data set can be described thus: Toxicity in Sprague-Dawley rat assessed as sedation effect at 70 mg/kg, sc for 2 days. The format is organism-based. Set-up: dose 70 mg/kg, route subcutaneous. The conditions noted are these: in vivo, 48 h.
For data set [8], the system named is Rattus norvegicus. The data set can be described thus: Inhibition of d-amphetamine-induced increase spontaneous locomotor activity in Sprague-Dawley rat at 70 mg/kg, sc on day 7, drug administered prior to 2 mg/kg d-amphetamine challenge on 1,2,4 and 7th day relative to control. It counts as functional. Set-up: scale not given: the % may be the effect or the level left. The essentials:
as §1

Data set [9] relates to Rattus norvegicus. Description: Inhibition of d-amphetamine-induced increase spontaneous locomotor activity in Sprague-Dawley rat at 70 mg/kg, sc on day 1, drug administered prior to 2 mg/kg d-amphetamine challenge on 1,2,4 and 7th day relative to control. The format is functional. The arrangement: scale not given: the % may be the effect or the level left. The essentials:
as §1

For data set [10], the system named is Rattus norvegicus. Description: Toxicity in Sprague-Dawley rat assessed as shock avoidance response at 70 mg/kg, sc on day 7 relative to d-amphetamine. The format is organism-based. The conditions noted are these: in vivo. The arrangement: dose 70 mg/kg, route subcutaneous.
Data set [11] deals with Rattus norvegicus. The data set can be described thus: Toxicity in Sprague-Dawley rat assessed as shock avoidance response at 70 mg/kg, sc on day 1 relative to d-amphetamine. It counts as organism-based. The arrangement: dose 70 mg/kg, route subcutaneous. The conditions noted are these: in vivo.
Data set [12] deals with Rattus norvegicus. Description: Inhibition of d-amphetamine-induced increase shock avoidance response in Sprague-Dawley rat at 70 mg/kg, sc on day 1, drug administered prior to 2 mg/kg d-amphetamine challenge on 1,2,4 and 7th day relative to control. The format is functional. The arrangement: scale not given: the % may be the effect or the level left. In outline:
as §2

The test system of data set [13] is Rattus norvegicus. The data set can be described thus: Toxicity in Sprague-Dawley rat assessed as shock avoidance response at 70 mg/kg, sc on day 4 relative to d-amphetamine. Conditions: in vivo. The format is organism-based. Set-up: dose 70 mg/kg, route subcutaneous.
Data set [14] concerns Rattus norvegicus. The data set can be described thus: Inhibition of d-amphetamine-induced increase shock avoidance response in Sprague-Dawley rat at 70 mg/kg, sc on day 2, drug administered prior to 2 mg/kg d-amphetamine challenge on 1,2,4 and 7th day relative to control. The format is functional. Set-up: scale not given: the % may be the effect or the level left. In outline: as §2

In data set [15] the test system is Rattus norvegicus. The data set can be described thus: Inhibition of d-amphetamine-induced increase shock avoidance response in Sprague-Dawley rat at 70 mg/kg, sc on day 7, drug administered prior to 2 mg/kg d-amphetamine challenge on 1,2,4 and 7th day relative to control. The format is functional. The arrangement: scale not given: the % may be the effect or the level left. In outline:
as §2

The subject of data set [16] is Rattus norvegicus. The data set can be described thus: Toxicity in Sprague-Dawley rat assessed as spontaneous locomotor activity at 70 mg/kg, sc on day 2 relative to control. It counts as organism-based. Set-up: dose 70 mg/kg, route subcutaneous. Conditions: in vivo.
Data set [17] relates to Rattus norvegicus. The data set can be described thus: Inhibition of d-amphetamine-induced increase spontaneous locomotor activity in Sprague-Dawley rat at 70 mg/kg, sc on day 2, drug administered prior to 2 mg/kg d-amphetamine challenge on 1,2,4 and 7th day relative to control. The arrangement: scale not given: the % may be the effect or the level left. The format is functional. The essentials:
as §1

Turning to `Cl.O=C(NC12CC3CC(CC(C3)C1)C2)OCCN1CCN(CCCN2c3ccccc3Sc3ccc(C(F)(F)F)cc32)CC1`, the Activity with Rattus norvegicus [1] amounted to 26.6%; with Rattus norvegicus [2], 71.2%; in the data set with Rattus norvegicus [3] it was 61.8%; in the data set on Rattus norvegicus [4] it was 82.2%; with Rattus norvegicus [5] it was 52.8%; in the data set on Rattus norvegicus [6] it was 29.6%. Moreover, the Activity result in the data set on Rattus norvegicus [7] was “Toxic”; in the data set on Rattus norvegicus [8], 101.2%; in the data set with Rattus norvegicus [9] it was 55.7%; in the data set on Rattus norvegicus [10], 72%; in the data set on Rattus norvegicus [11] it was 71.5%; in the data set with Rattus norvegicus [12], 16.7%. Besides, the Activity in the data set with Rattus norvegicus [13] is 90.9%; in the data set with Rattus norvegicus [14] it was 47%; with Rattus norvegicus [15], 92.5%; in the data set on Rattus norvegicus [16] it was 47.8%; with Rattus norvegicus [17], 51.9%.
